Measurements taken from ChEMBL document CHEMBL2331432, “Synthesis and dual biological effects of hydroxycinnamoyl phenylalanyl/prolyl hydroxamic acid derivatives as tyrosinase inhibitor and antioxidant” (Bioorg Med Chem Lett, 2013).
Calls of active or inactive are those of the source. No cut-off for these calls is given here.

What was measured:
Mel-Ab = assay: (§1) Inhibition of TPA-stimulated melanogenesis in mouse Mel-Ab cells at 100 uM after 4 days; format: functional
[1] = tested on: Radical scavenging activity; assay: Antioxidant activity assessed as DPPH radical scavenging activity by UV/Visible spectrophotometry; format: functional
Procedure, shortened: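 DPPH in methanol; antioxidant:DPPH molar ratio 0.25 for caffeic/dihydrocaffeic acids and their conjugates, 0.50 for p-coumaric, ferulic, sinapic acids and their conjugates. 10 min at 25 °C, absorbance at 516 nm. %RSA = (1−A/B)×100, B = methanol in place of sample. Triplicate, mean with standard error.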

[2] = Toxicity against mouse Mel-Ab cells at 100 uM by CCK-8 assay
[3] = target: T1, Tyrosinase (Agaricus bisporus) (UniProt O42713); assay: Inhibition of mushroom tyrosinase using L-DOPA substrate at 50 to 100 uM incubated for 10 mins
T1 sequence (whole entry): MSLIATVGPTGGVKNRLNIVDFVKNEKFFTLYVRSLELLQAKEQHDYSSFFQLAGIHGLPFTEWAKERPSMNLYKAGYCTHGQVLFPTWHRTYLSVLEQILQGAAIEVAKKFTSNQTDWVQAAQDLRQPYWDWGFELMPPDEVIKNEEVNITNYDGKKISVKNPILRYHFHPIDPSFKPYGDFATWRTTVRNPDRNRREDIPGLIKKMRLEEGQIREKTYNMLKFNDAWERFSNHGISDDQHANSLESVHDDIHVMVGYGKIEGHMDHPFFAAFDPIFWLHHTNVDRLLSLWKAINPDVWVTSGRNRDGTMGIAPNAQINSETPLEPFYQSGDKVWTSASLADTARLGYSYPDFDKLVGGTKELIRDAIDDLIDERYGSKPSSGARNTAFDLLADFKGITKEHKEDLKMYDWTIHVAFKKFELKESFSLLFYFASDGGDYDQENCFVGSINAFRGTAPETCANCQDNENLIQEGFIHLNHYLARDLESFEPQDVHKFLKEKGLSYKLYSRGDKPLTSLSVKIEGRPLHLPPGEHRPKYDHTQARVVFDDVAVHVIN
Procedure, shortened: (§2)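 Mushroom tyrosinase (25 µL of 100 µg/mL aqueous solution) added to 0.1 M phosphate buffer pH 6.8, 2.5 mM L-DOPA (stock), water and inhibitor in DMSO. Incubated 25 °C for 10 min, absorbance at 475 nm. %inhibition = (1−A/B)×100 against a DMSO-only reference. Single-point tests at 50 or 100 µM; kojic acid as reference. Triplicate, mean with standard error.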

[4] = Antioxidant activity assessed as inhibition of lipid peroxidation after 48 hrs by ferric thiocyanate assay; format: functional
Procedure, shortened: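 Lipid peroxidation run in an emulsified system with antioxidant at 90 µM final, 50 °C in the dark for 48 h. Ferric thiocyanate read-out: absorbance at 500 nm 3 min after colour development. Trolox as positive control. Triplicate, mean with standard error.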

[5] = target: T1, Tyrosinase (Agaricus bisporus); assay: Inhibition of mushroom tyrosinase using L-DOPA substrate at 100 uM incubated for 10 mins; procedure, shortened: as §2
[6] = as §1; format: functional; conditions: 96 h
Tyrosinase = target: T2, Tyrosinase (Agaricus bisporus, UniProt O42713); assay: Inhibition of mushroom tyrosinase using L-DOPA substrate incubated for 10 mins
T2 sequence (O42713 whole entry): T1 sequence (whole entry)

SMILES	inhibition [3]	Activity [1]	Activity [2]	inhibition [4]	other results
O=C(NO)C1CCCN1C(=O)CCc1ccc(O)c(O)c1 (centres undefined)	inactive	–	–	inactive	–
CC(=O)N1CCCC1C(=O)NO (centres undefined)	–	–	–	–	inhibition [5]: 5%
O=C(CCc1ccc(O)c(O)c1)NC(Cc1ccccc1)C(=O)NO (centres undefined)	inactive	–	–	inactive	–
O=C(O)/C=C/c1ccc(O)cc1	–	inactive	–	inactive	–
O=C(O)/C=C/c1ccc(O)c(O)c1 [CAFFEIC ACID]	–	–	Toxic	–	–
O=C(/C=C/c1ccc(O)cc1)NC(Cc1ccccc1)C(=O)NO (centres undefined)	Active	inactive	–	inactive	–
O=C(O)CCc1ccc(O)c(O)c1	–	–	–	inactive	–
OC[C@H]1O[C@@H](Oc2ccc(O)cc2)[C@H](O)[C@@H](O)[C@@H]1O	–	–	–	–	inhibition (Mel-Ab): Active
CC(=O)NC(Cc1ccccc1)C(=O)NO (centres undefined)	–	–	–	–	inhibition [5]: 6%
NC(=O)C(Cc1ccccc1)NC(=O)OCc1cc(=O)c(O)co1 (centres undefined)	–	–	–	–	IC50 (Tyrosinase): 4.2 µM

More lines, main results first:

inhibition [3]	SMILES	Activity [1]	Activity [2]	inhibition [4]	other results
inactive	COc1cc(/C=C/C(=O)NC(Cc2ccccc2)C(=O)NO)ccc1O (centres undefined)	Active	Non-toxic	Active	inhibition (Mel-Ab): inactive
inactive	COc1cc(/C=C/C(=O)NC(Cc2ccccc2)C(=O)NO)cc(OC)c1O (centres undefined)	–	Non-toxic	Active	inhibition at 100 µM [6]: 30%
inactive	COc1cc(/C=C/C(=O)N2CCCC2C(=O)NO)ccc1O (centres undefined)	Active	Non-toxic	Active	–
Active	O=C(NO)C1CCCN1C(=O)/C=C/c1ccc(O)cc1 (centres undefined)	inactive	–	inactive	–
inactive	COc1cc(/C=C/C(=O)N2CCCC2C(=O)NO)cc(OC)c1O (centres undefined)	Active	Non-toxic	Active	inhibition at 100 µM [6]: 30%
inactive	COc1cc(/C=C/C(=O)O)ccc1O	Active	–	–	–
Active	O=C(/C=C/c1ccc(O)c(O)c1)NC(Cc1ccccc1)C(=O)NO (centres undefined)	–	Non-toxic	Active	inhibition (Mel-Ab): Active; IC50 (Tyrosinase): 4.9 µM
Active	O=C(NO)C1CCCN1C(=O)/C=C/c1ccc(O)c(O)c1 (centres undefined)	Active	Non-toxic	Active	inhibition at 100 µM [6]: 30%
inactive	COc1cc(/C=C/C(=O)O)cc(OC)c1O	–	–	–	–
